# The RNAGym collection of RNA variant scans (doi:10.1002/anie.201605470)
# B1: Osa-1-4 twister ribozyme (parent)
# chain: CCGCCUAACACUGCCAAUGCCGGUCCCAAGCCCGGAUAAAAGUGGAGGGGGCGG
# Variants of: B1
# Experiment: self-cleavage, relative activity (ratio to wild type); higher = more cleavage; co-transcriptional
# Summary of the method: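 For each read, cleavage status was taken from whether upstream sequence was present. The reads came from an Oryza sativa twister ribozyme of 54 nucleotides, whose DNA template was synthesised with 97 % wild-type base and 1 % of each other base at the 48 positions downstream of the cleavage site. The template was transcribed in vitro at 37 °C for 2 h with co-transcriptional self-cleavage, and the RNA was reverse-transcribed using a template-switching oligonucleotide, PCR-amplified and deep-sequenced. Relative activity is the fraction cleaved normalised to wild type.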
row,Variant,self-cleavage
1,A41G G53A,0.61
2,A41G G53U,0.25
3,A41G G53C,0.08
4,A41G G48A,0.08
5,A41G G48U,0.05
6,A41G G48C,0.08
7,A41G G13U,0.04
8,A41G G13A,0.06
9,A41G G13C,0.03
10,A41G C27G,0.04
11,A41G C27A,0.09
12,A41G C27U,0.09
13,A41G G34C,0.16
14,A41G G34A,0.41
15,A41G G34U,0.18
16,A41U C21A,0.87
17,A41U C21G,0.1
18,A41U C21U,1
19,G42A G51U,0.1
20,G42A G51A,0.28
21,G42A G51C,0.06

row,Variant,self-cleavage
1,A41G G44A,0.14
2,A41G G44C,0.39
3,A41G G44U,0.31
4,G42C G47U,0.06
5,G42C G47A,0.06
6,G42C G47C,0.06
7,A41U G34A,0.82
8,A41U G34C,0.47
9,A41U G34U,0.74
10,A41U C26A,0.06
11,A41U C26U,0.93
12,A41U C26G,0.11
13,A41U G53U,0.36
14,A41U G53A,0.89
15,A41U G53C,0.11
16,A41U C11G,0.45
17,A41U C11U,0.9
18,A41U C11A,0.79
19,A41G C32A,0.06
20,A41G C32G,0.13
21,A41G C32U,0.08

row,Variant,self-cleavage
1,A41U G49C,0.07
2,A41U G49A,0.14
3,A41U G49U,0.13
4,A41C U37G,1.02
5,A41C U37A,0.92
6,A41C U37C,1
7,A41U G50A,0.6
8,A41U G50U,1.03
9,A41U G50C,0.99
10,G42A U37G,0.89
11,G42A U37A,0.51
12,G42A U37C,0.88
13,G42C G48A,0.05
14,G42C G48C,0.07
15,G42C G48U,0.04
16,A41G G19C,0.08
17,A41G G19U,0.09
18,A41G G19A,0.17
19,A41U A8U,0.25
20,A41U A8C,0.07
21,A41U A8G,0.41

row,Variant,self-cleavage
1,A41U C14G,0.3
2,A41U C14U,0.7
3,A41U C14A,0.13
4,A41U G44A,0.88
5,A41U G44C,0.98
6,A41U G44U,0.87
7,A41C U43A,0.45
8,A41C U43C,0.22
9,A41C U43G,0.12
10,A41U U18A,0.92
11,A41U U18G,0.86
12,A41U U18C,0.93
13,A41U A46U,0.09
14,A41U A46C,0.06
15,A41U A46G,0.07
16,G42A G49U,0.06
17,G42A G49C,0.07
18,G42A G49A,0.07
19,A41U A7C,0.03
20,A41U A7U,0.11
